Test results taken from ChEMBL document CHEMBL4033733, “Enterovirus inhibitory activity of C-8-tert-butyl substituted 4-aryl-6,7,8,9-tetrahydrobenzo[4,5]thieno[3,2-e][1,2,4]triazolo[4,3-a]pyrimidin-5(4H)-ones” (Bioorg Med Chem Lett, 2017).

What was measured:
[1] = Antiviral activity against human rhinovirus 71 infected in human H1HeLa cells assessed as reduction in virus-induced cytopathicity incubated for 3 days by MTT assay; format: functional, cell-based, Human rhinovirus A71; conditions: Rhinovirus A, H1-HeLa, 72 h
Method in brief: (§1)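 H1 HeLa cells infected with rhinovirus (14, 21 or 71); EC50 is the concentration restoring 50% viability of the infected cells. Pleconaril served as reference.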

[2] = Cytotoxicity in human HeLa cells assessed as reduction in cell viability incubated for 3 days by MTT assay; format: cell-based
Method in brief: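 Uninfected HeLa cells; CC50 is the concentration lowering cell viability by 50%.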

[3] = Selectivity index, ratio of CC50 for human HeLa cells to EC50 for human coxsackievirus B3 infected in human HeLa cells; format: toxicity, cell-based; conditions: read-out: Ratio CC50/EC50
Method in brief: (§2)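 Cytopathic-effect reduction assay in HeLa cells infected with coxsackievirus B1, B3 or poliovirus 3, with pleconaril as reference. EC50 is the concentration that improves viability of infected HeLa cells by 50%. CC50 is the concentration that reduces viability of uninfected HeLa cells by 50%. SI is CC50/EC50.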

Liver [4] = experiment: Stability in rat liver microsomes assessed as compound remaining by mass spectrometry; format: ADME, microsome
Method in brief: (§3)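 Phase I metabolic stability in human or rat liver microsomes, with buspirone as reference. Parent compound remaining was quantified by quantitative mass spectrometry and expressed as a percentage.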

[5] = Selectivity index, ratio of CC50 for human HeLa cells to EC50 for human poliovirus 3 infected in human HeLa cells; format: toxicity, cell-based; conditions: read-out: Ratio CC50/EC50; method in brief: as §2
Coxsackievirus B3 = experiment: Antiviral activity against human coxsackievirus B3 infected in human HeLa cells assessed as reduction in virus-induced cytopathicity incubated for 3 days by MTT assay; format: functional, cell-based; conditions: Enterovirus B, 72 h
Method in brief: (§4)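 HeLa cells infected with enterovirus (coxsackievirus B1 or B3); protection from virus-induced cytopathic effect measured. EC50 is the concentration restoring 50% viability of the infected cells. Pleconaril served as reference.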

Liver [6] = experiment: Stability in human liver microsomes assessed as compound remaining by mass spectrometry; format: ADME, microsome; method in brief: as §3
[7] = Cytotoxicity in human H1HeLa cells assessed as reduction in cell viability incubated for 3 days by MTT assay; format: cell-based, H1-HeLa
Method in brief: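 Uninfected H1 HeLa cells; CC50 is the concentration lowering cell viability by 50%.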

Coxsackievirus B1 = experiment: Antiviral activity against human coxsackievirus B1 infected in human HeLa cells assessed as reduction in virus-induced cytopathicity incubated for 3 days by MTT assay; format: functional, cell-based; conditions: Enterovirus B, 72 h; method in brief: as §4
rhinovirus A21 = experiment: Antiviral activity against human rhinovirus 21 infected in human H1HeLa cells assessed as reduction in virus-induced cytopathicity incubated for 3 days by MTT assay; format: functional, cell-based; conditions: Rhinovirus A, H1-HeLa, 72 h; method in brief: as §1
[8] = Selectivity index, ratio of CC50 for human HeLa cells to EC50 for human coxsackievirus B1 infected in human HeLa cells; format: toxicity, cell-based; conditions: read-out: Ratio CC50/EC50; method in brief: as §2
Poliovirus 3 = experiment: Antiviral activity against human poliovirus 3 infected in human HeLa cells assessed as reduction in virus-induced cytopathicity incubated for 3 days by MTT assay; format: functional, cell-based; conditions: Enterovirus C, 72 h; method in brief: as §2
rhinovirus B14 = experiment: Antiviral activity against human rhinovirus 14 infected in human H1HeLa cells assessed as reduction in virus-induced cytopathicity incubated for 3 days by MTT assay; format: functional, cell-based; conditions: Rhinovirus B, H1-HeLa, 72 h; method in brief: as §1

SMILES | EC50 [1] | CC50 at 72 h [2] | selectivity ratio [3] | Stability (Liver [4]) | selectivity ratio [5] | EC50 (Coxsackievirus B3) | Stability (Liver [6]) | CC50 at 72 h [7] | EC50 (Coxsackievirus B1) | EC50 (rhinovirus A21) | selectivity ratio [8] | EC50 (Poliovirus 3) | EC50 (rhinovirus B14)
CC(C)(C)C1CCc2c(sc3c2c(=O)n(-c2ccccc2)c2nncn32)C1 (stereo unspecified) | 1.6 µM | > 100 µM | > 11.5 | 51.5% | > 51.2 | 8.65 µM | 63.2% | 9.6 µM | 8.85 µM | 2.5 µM | > 11.2 | 1.95 µM | 1.7 µM
CC(C)(C)C1CCc2c(sc3c2c(=O)n(-c2cccc(Cl)c2)c2nncn32)C1 (stereo unspecified) | 3.8 µM | 38.3 µM | – | – | – | > 38.3 µM | – | 15 µM | 17.8 µM | > 15 µM | – | 9.63 µM | 2.1 µM
CC(C)(C)C1CCc2c(sc3c2c(=O)n(-c2ccc(Br)cc2)c2nncn32)C1 (stereo unspecified) | 2.3 µM | 30.5 µM | – | – | – | > 30.5 µM | – | 11 µM | > 30.5 µM | > 11 µM | – | 12.6 µM | 2 µM
CC1(C)CCc2c(sc3c2c(=O)n(-c2ccccc2)c2nncn32)C1 | > 76.5 µM | 54.8 µM | – | – | – | > 54.8 µM | – | 76.5 µM | > 54.8 µM | > 76.5 µM | – | > 54.8 µM | > 76.5 µM
Cc1nnc2n(-c3ccccc3)c(=O)c3c4c(sc3n12)CC(C(C)(C)C)CC4 (stereo unspecified) | 4.6 µM | 45.1 µM | – | – | – | > 45.1 µM | – | 35.9 µM | > 45.1 µM | > 35.9 µM | – | > 45.1 µM | 4.3 µM
CC(C)(C)C1CCc2c(sc3c2c(=O)n(-c2ccccc2)c2nnc(S)n32)C1 (stereo unspecified) | 9.1 µM | 45.1 µM | – | – | – | > 45.1 µM | – | 40.1 µM | > 45.1 µM | 19.4 µM | – | > 45.1 µM | 10.1 µM
CC(C)(C)C1CCc2c(sc3c2c(=O)n(-c2ccc(C(F)(F)F)cc2)c2nncn32)C1 (stereo unspecified) | > 31.4 µM | 35.5 µM | – | – | – | > 35.5 µM | – | 31.4 µM | > 35.5 µM | > 31.4 µM | – | > 35.5 µM | > 31.4 µM
Cc1ccccc1-n1c(=O)c2c3c(sc2n2cnnc12)CC(C(C)(C)C)CC3 (stereo unspecified) | 10.1 µM | 39.1 µM | – | – | – | 9.22 µM | – | 35.4 µM | 9.83 µM | > 35.4 µM | – | 3.44 µM | 8.8 µM
CC1CCCc2sc3c(c21)c(=O)n(-c1ccccc1)c1nncn31 (stereo unspecified) | > 100 µM | > 100 µM | – | – | – | > 100 µM | – | > 100 µM | > 100 µM | > 100 µM | – | > 100 µM | > 100 µM
CC(C)(C)C1CCc2c(sc3c2c(=O)n(-c2ccccc2)c2nnc(-c4ccccc4)n32)C1 (stereo unspecified) | > 8.7 µM | 31.9 µM | – | – | – | > 31.9 µM | – | 8.7 µM | > 31.9 µM | > 8.7 µM | – | > 31.9 µM | > 8.7 µM
CC(C)(C)C1CCc2c(sc3c2c(=O)n(-c2ccccc2Cl)c2nncn32)C1 (stereo unspecified) | 3.9 µM | 26.3 µM | – | – | – | 16.2 µM | – | 20.7 µM | 19.5 µM | 14.7 µM | – | 1.84 µM | 2.5 µM
CC(C)(C)C1CCc2c(sc3c2c(=O)n(-c2cccc(Br)c2)c2nncn32)C1 (stereo unspecified) | 15.9 µM | 32.9 µM | – | – | – | > 32.9 µM | – | 26.3 µM | 15.6 µM | 20 µM | – | 13.2 µM | 3.5 µM
CCCC1CCc2c(sc3c2c(=O)n(-c2ccccc2)c2nncn32)C1 (stereo unspecified) | 14 µM | 41 µM | – | – | – | > 41 µM | – | 31.7 µM | > 41 µM | > 31.7 µM | – | 20 µM | 18.1 µM
Cc1ccc(-c2ccc(-n3c(=O)c4c5c(sc4n4cnnc34)CC(C(C)(C)C)CC5)cc2)cc1 (stereo unspecified) | > 16.9 µM | > 100 µM | – | – | – | 46.8 µM | – | 16.9 µM | 55.4 µM | > 16.9 µM | – | 47 µM | > 16.9 µM
CC(C)(C)C1CCc2c(sc3c2c(=O)n(-c2ccc(Cl)cc2)c2nncn32)C1 (stereo unspecified) | 3.8 µM | 36.5 µM | – | – | – | > 36.5 µM | – | 18.8 µM | > 36.5 µM | > 18.8 µM | – | 8.35 µM | 3.7 µM
O=c1c2c3c(sc2n2cnnc2n1-c1ccccc1)CCCC3 | > 100 µM | > 100 µM | – | – | – | > 100 µM | – | > 100 µM | > 100 µM | > 100 µM | – | > 100 µM | > 100 µM
COc1ccc(-n2c(=O)c3c4c(sc3n3cnnc23)CC(C(C)(C)C)CC4)cc1 (stereo unspecified) | 1.8 µM | 39.1 µM | – | – | – | > 39.1 µM | – | 21.9 µM | > 39.1 µM | 2.6 µM | – | 3.63 µM | 1.9 µM
O=c1c2c3c(sc2n2cnnc2n1-c1ccccc1)CC(c1ccccc1)CC3 (stereo unspecified) | > 27.6 µM | 27.5 µM | – | – | – | > 27.5 µM | – | 27.6 µM | > 27.5 µM | > 27.6 µM | – | > 27.5 µM | 19.4 µM
CC1CCc2c(sc3c2c(=O)n(-c2ccccc2)c2nncn32)C1 (stereo unspecified) | > 69 µM | 79 µM | – | – | – | > 79 µM | – | 69 µM | > 79 µM | > 69 µM | – | > 79 µM | 16.4 µM
CC(C)(C)C1CCc2c(sc3c2c(=O)n(-c2ccccc2)c2nnc(N)n32)C1 (stereo unspecified) | 12.8 µM | 45.9 µM | – | – | – | > 45.9 µM | – | 35.4 µM | > 45.9 µM | > 35.4 µM | – | > 45.9 µM | 8.2 µM
Cc1ccc(-n2c(=O)c3c4c(sc3n3cnnc23)CC(C(C)(C)C)CC4)cc1 (stereo unspecified) | 1.8 µM | 32.8 µM | – | – | – | 12.9 µM | – | 11.1 µM | 14.3 µM | 2.4 µM | – | 1.94 µM | 1.8 µM
CC1(C)Cc2c(sc3c2c(=O)n(-c2ccccc2)c2nncn32)C(C)(C)C1 | > 9.6 µM | 9.09 µM | – | – | – | > 9.09 µM | – | 9.6 µM | > 9.09 µM | > 9.6 µM | – | > 9.09 µM | > 9.6 µM
O=C1CC2(CCCC2)CC(=O)N1CCCCN1CCN(c2ncccn2)CC1 [BUSPIRONE] | – | – | – | 0.119% | – | – | 3.52% | – | – | – | – | – | –
Cc1cc(CCCOc2c(C)cc(-c3noc(C(F)(F)F)n3)cc2C)on1 [PLECONARIL] | 0.013 µM | 42.8 µM | – | – | – | > 42.8 µM | – | 53.5 µM | 0.13 µM | 0.083 µM | – | 0.51 µM | 0.31 µM
